Laboratory results reported in publication PMC4207575 (International Journal of Nanomedicine, 2014).
No end group written: not given here.

Set-up: species or system Kunming mice
Details: mouse, in vivo, iv, 5 mg/kg
Method in brief: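 Kunming mice (10 weeks, 18–22 g), two groups of six; free or nanoparticle-loaded peptide at matched peptide dose by tail-vein injection. Tail-vein blood (20 μL) drawn at intervals into heparinized micropipettes and mixed with PBS; residue taken up in 50% acetonitrile/0.1% TFA. C18 HPLC at 40°C, water/acetonitrile (0.1% TFA) gradient, 280 nm, thymopentin internal standard; plasma calibration 0.195313–25 μg/mL, 1/x2 weighting. Noncompartmental analysis; mean ± SD.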

Substance: HSDAVFTDNYTRLRKQVAAKKYLQSIKNKRY-NH2 (C-terminus assumed) [BAY 55-9837]
- AUC(0-t): 2680 ± 160 ng·h/mL
- clearance: 0.733 mL/min
- half-life: 19.2 ± 3.6 min
